mIAP activ: mouse IAP activation. muIAP, CDP-Star luminescence, 30 min; stronger effect = higher value; 1 = vehicle-only enzyme signal, 0 = enzyme-free wells. activation factor at 10 µM. 0.24% of 330,000 active. AID 2805;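 active means activation factor of at least 2 at 20 µM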
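also added = chemiluminescent substrate CDP-Star | test system = mouse IAP enzyme | signal = chemiluminescence readout | compound = DMSO-dissolved test compounds | incubation = 30 min at room temperature | benchmarks = DMSO wells, no-enzyme wells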
hIAP inh: human IAP inhibition; P09923; purified IAP, CDP-Star luminescence, 30 min; inhibition, % at 10 µM; 0.12% of 330,000 active; AID 2544;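 active means inhibition reaching a set limit with compound at 10 µM in the primary screen, cut at about 35% in these data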
Target sequence (P09923 whole entry, looked up): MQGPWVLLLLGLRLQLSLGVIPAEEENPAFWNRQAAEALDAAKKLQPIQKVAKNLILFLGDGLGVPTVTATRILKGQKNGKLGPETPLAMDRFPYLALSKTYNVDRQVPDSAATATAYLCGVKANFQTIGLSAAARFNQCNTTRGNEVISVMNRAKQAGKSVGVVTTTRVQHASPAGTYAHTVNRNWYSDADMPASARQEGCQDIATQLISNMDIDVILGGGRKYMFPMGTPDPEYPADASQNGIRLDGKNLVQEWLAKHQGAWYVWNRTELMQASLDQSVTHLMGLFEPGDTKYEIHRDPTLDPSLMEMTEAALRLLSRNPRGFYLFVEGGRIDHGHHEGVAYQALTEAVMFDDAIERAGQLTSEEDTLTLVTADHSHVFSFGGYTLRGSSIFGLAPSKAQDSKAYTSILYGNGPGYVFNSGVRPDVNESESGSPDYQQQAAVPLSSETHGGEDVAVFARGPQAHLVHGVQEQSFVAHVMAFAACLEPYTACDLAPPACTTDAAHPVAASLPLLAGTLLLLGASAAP
bIAP inhibitor: intestinal alkaline phosphatase (bovine) inhibition | inhibition, % at 20 µM | purified bovine IAP, CDP-star luminescence, 30 min | 190,000 tested, under 10 active;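 active means over 50% inhibition of intestinal alkaline phosphatase at 20 µM in the single-dose screen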
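System: Purified bovine intestinal alkaline phosphatase (IAP) enzyme | Input: IAP diluted 1/65,000,000 in the well | Also added: CDP-star chemiluminescent phosphatase substrate, 30 µM final | Dosing: 20 µM single dose | Times: Enzyme reaction for 30 min at room temperature | Detection: Luminescence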
mIAP inh: mouse IAP inhibition | purified mouse IAP, CDP-Star luminescence, 30 min | 0.2% of 330,000 active | inhibition, % at 10 µM;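 active means inhibition of at least 40% at 10 µM in the primary screen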
hIAP activ: increases human intestinal alkaline phosphatase activity. purified human IAP, CDP-Star luminescence, 30 min; stronger effect = higher value; 1 = vehicle-only enzyme, 0 = enzyme-free background. 0.16% of 330,000 active. activation factor at 10 µM. P09923;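 active means activation factor of the enzyme at least 2-fold when tested at 20 µM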
bIAP act: increases bovine intestinal alkaline phosphatase activity | purified bovine IAP, CDP-star luminescence, 30 min; stronger effect = higher value; fold of DMSO-control signal, blank-subtracted | activation factor at 20 µM | 0.17% of 200,000 active | AID 1016;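 active means activation factor of 2 or more at 20 µM, a signal rise over negative controls twice the positive control's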
mIAP inh confirm: mouse IAP inhibition confirmation | shares compounds with mIAP inh | purified mouse IAP, CDP-Star luminescence, 30 min | inhibition, % at 10 µM | 4.7% of 11,000 active;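 active means inhibition of at least 40% at 10 µM in either of the two replicates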
Hits are given with their value; – = inactive; · = no result shown. An excerpt weighted towards active compounds, which were near 0.77% of everything screened.

SMILES | mIAP activ | hIAP inh | bIAP inhibitor | mIAP inh | hIAP activ | bIAP act | mIAP inh confirm
Cc1ccc(S(=O)(=O)N(C)C[C@H]2Oc3c(NC(=O)Nc4cccc5ccccc45)cccc3C(=O)N([C@@H](C)CO)C[C@@H]2C)cc1 | 4.4 | – | · | – | – | · | –
O=c1cc(-c2ccc(O)cc2)oc2cc(O)c(C3OC(CO)C(O)C(O)C3O)c(O)c12 (stereo unspecified) | – | – | – | 50 | – | – | 47
COc1ccccc1/C=c1\sc2nc(-c3ccco3)nn2c1=O | – | – | – | 42 | – | – | 70
COc1cc(/C=C/C(=O)/C=C(O)/C=C/c2ccc(O)c(OC)c2)ccc1O | – | · | · | 61 | · | · | 53
CCc1cccc(CC)c1NC(=O)CN1C2CCCC1CC(NC(=O)Nc1cccc(OC)c1)C2 (stereo unspecified) | 2.7 | – | – | – | – | – | –
CC(=O)c1ccc2c(c1)C1C=CCC1C(C(=O)O)N2 (stereo unspecified) | – | – | – | 47 | – | – | 59
CCCNC(=O)c1ccc2c(=O)n(Cc3ccco3)c(=S)[nH]c2c1 | – | – | – | 64 | – | – | 66
COc1cc2c(cc1C1NC(=S)NC(C)=C1C(=O)N(C)C)CCCC2 (stereo unspecified) | – | – | – | – | – | – | ·
Cc1ccc(Cl)c(OCC(=O)Nc2ccc3c(c2)OCCO3)c1 | – | – | – | – | – | – | ·
CCc1ccc(/C=C2/C(=O)NC(=O)N2C(C)=O)cc1 | – | – | · | – | – | · | ·
COc1cc(NC(=S)NCCC(c2ccccc2)c2ccccc2)cc(OC)c1 | 5.1 | – | – | – | – | – | –
CCN(C(=O)c1cc(S(=O)(=O)N2CCOCC2)cn1C)c1cccc(C)c1 | – | – | · | – | – | · | ·
CC1=C(C#N)C(=O)NC(=O)/C1=C/c1ccc(-c2ccc(S(N)(=O)=O)cc2)o1 | – | – | – | 54 | – | – | 70
O=C(N/N=C/c1ccc([N+](=O)[O-])o1)c1ccc2c(c1)OCO2 | – | – | · | 45 | – | · | 55
C#CCOCCOCCOCCNc1nc(N2CCN(C(=O)CCCCCCCCCCNC(=O)[C@H]([C@@H](C)CC)n3cc(CCCCCN)nn3)CC2)nc(N2CCN(C(=O)CCCCCCCCCCNC(=O)[C@@H]([C@H](C)O)n3cc(C)nn3)CC2)n1 | 2.1 | – | · | – | – | · | –
Cc1cc(-c2ccccc2)n(-c2ccccc2)n1 | – | – | · | 72 | – | · | 85
COc1ccc(N(C(=O)C2CSC(=O)C2)C(C(=O)NC(C)(C)C)c2ccncc2)cc1 (stereo unspecified) | – | – | – | – | – | – | ·
O=C(N/N=C/c1ccc(O)c(O)c1O)/C(=C/c1ccc([N+](=O)[O-])cc1)NC(=O)c1ccccc1 | – | – | – | 55 | – | – | 60
COc1cc(NC(=O)COc2ccc(-n3ccnc3)cc2)cc(OC)c1 | – | – | – | – | – | – | ·
NC1=NN=C(N2N=C(c3ccccc3)CC2(O)C(F)(F)F)n2ncnc2C1 (stereo unspecified) | – | – | – | – | – | – | ·
C[C@@H]1CN([C@@H](C)CO)C(=O)c2cccc(NC(=O)Nc3ccc(F)cc3)c2O[C@@H]1CN(C)Cc1ccc(Oc2ccccc2)cc1 | 4.3 | – | · | – | – | · | –
CC1=Nc2ccccc2N=C(NC(=O)CSC(=S)N2CCCCC2)C1c1ccccc1 (stereo unspecified) | – | – | · | – | – | · | ·
C[C@@H]1CN([C@H](C)CO)C(=O)c2cc(NC(=O)Nc3cccc4ccccc34)ccc2O[C@H]1CN(C)Cc1ccc(C(F)(F)F)cc1 | 3.3 | – | · | – | – | · | –
Cc1cc(O)c(Sc2ncn[nH]2)cc1NS(=O)(=O)c1ccc(Cl)cc1 | – | – | · | 47 | – | · | 44
Clc1ccc(N2N=C(c3cccs3)CC2c2ccco2)cc1 (stereo unspecified) | – | – | – | – | – | – | ·
SMILES | mIAP activ | hIAP inh | bIAP inhibitor | mIAP inh | hIAP activ | bIAP act | mIAP inh confirm
CC(C)OC(=O)NCCOC(=O)Nc1cccc(Cl)c1 | 2 | – | – | – | – | – | –
C#CCOCCOCCOCCNc1nc(N2CCN(C(=O)CCCCCCCCCCNC(=O)Cn3cc(CCCCCN)nn3)CC2)nc(N2CCN(C(=O)CCCCCCCCCCNC(=O)[C@H]([C@@H](C)CC)n3cc(CCCCCN)nn3)CC2)n1 | 4.1 | – | · | – | – | · | –
Cc1ccc(NC(=O)NCC2CCN(Cc3cccc(Cl)c3)CC2)cc1Cl | 4.2 | – | – | – | – | – | –
CCC(=O)N1c2ccc(S(=O)(=O)NC3CCCCC3)cc2CC1C (stereo unspecified) | – | – | · | – | – | · | ·
COc1cccc(NC(=O)NCCCCc2ccccc2)c1 | 2.3 | – | · | – | – | · | –
Cc1ccc2[nH]c3c(=O)n(CC(=O)N4CCN(C)CC4)ncc3c2c1 | – | – | · | – | – | · | ·
O=C(CCN1C(=O)/C(=C/c2ccccc2)SC1=S)NC1CCS(=O)(=O)C1 (stereo unspecified) | – | – | · | – | – | · | ·
Cc1onc(-c2c(F)cccc2Cl)c1C(=O)Nc1nnc(C(F)(F)F)s1 | – | – | · | – | – | · | ·
COC(=O)/C(C#N)=C/c1ccc(-c2ccc(S(N)(=O)=O)cc2)o1 | – | – | · | 64 | – | · | 79
O=C(CNS(=O)(=O)c1ccc([N+](=O)[O-])cc1)N/N=C\c1ccc(O)cc1 | – | – | · | – | – | · | ·
Nn1c(SCc2ccccn2)nncc1=O | – | – | – | – | – | – | ·
CC1CCCCC12NC(=O)N(CC(=O)Nc1ccc(N3CCCCC3)cc1)C2=O (stereo unspecified) | – | – | · | – | – | · | ·
CCc1nnc(NC(=O)CSc2sc3c(O)cc(=O)[nH]c3c2C#N)s1 | – | – | · | 44 | – | · | 65
Nc1nc(-c2ccc3c(c2)CCCC3)c(CC(=O)O)s1 | – | – | · | – | – | · | ·
N/C(=N\OC(=O)c1cccc2ccccc12)c1cccc([N+](=O)[O-])c1 | – | – | – | – | – | – | ·
Cc1nn(C(=O)CCC(=O)NCCc2ccccc2)c2ccccc12 | – | – | · | – | – | · | ·
C=C1c2cccc(O)c2C(=O)C2C(=O)[C@]3(O)C(=O)C(C(N)=O)C(=O)[C@@H](N(C)C)[C@@H]3[C@@H](O)[C@H]12 (stereo partly specified) | – | – | · | 49 | – | · | 48
C=CCn1c(SCC(=O)c2ccc(O)c(O)c2)nnc1-c1cccnc1 | – | – | · | 57 | – | · | 63
COC(=O)c1ccccc1NCc1cc(=O)oc2cc(O)c(O)cc12 | – | – | · | 44 | – | · | 44
O=C1CC(c2ccc(O)c(O)c2)Oc2c1ccc(O)c2O (stereo unspecified) | – | – | · | 78 | – | · | 81
Cc1cc(NC(=O)COC(=O)Cn2[nH]c(=O)c3ccccc3c2=O)c([N+](=O)[O-])cc1C | – | – | · | – | – | · | ·
C#CCOCCOCCOCCNc1nc(N2CCN(C(=O)CCCCCCCCCCNC(=O)Cn3cc(CCCCCN)nn3)CC2)nc(N2CCN(C(=O)CCCCCCCCCCNC(=O)Cn3cc(C[C@@H](C)O)nn3)CC2)n1 | 2.1 | – | · | – | – | · | –
O=C(CNS(=O)(=O)c1ccc([N+](=O)[O-])cc1)N/N=C/c1ccc(O)cc1O | – | – | · | 40 | – | · | 42

Screening results: PubChem BioAssay, Sanford-Burnham Center for Chemical Genomics
